From ChEMBL document CHEMBL4270613, “Design, synthesis, biological evaluation and structure-activity relationship of sophoridine derivatives bearing pyrrole or indole scaffold as potential antitumor agents” (Eur J Med Chem, 2018)

System: HepG2
Assay: Antiproliferative activity against human HepG2 cells after 48 hrs by MTT assay
Assay type: functional, cell-based
Settings: HepG2, 48 h
In short: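 HepG2 exposed to compounds for 48 h; MTT readout; camptothecin positive control; IC50 calculated; mean ± SD of three independent experiments, each in triplicate.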

Row | SMILES | IC50
1 | Cc1ccc(Cn2cc(/C=C3\CC[C@@H]4[C@H]5CCCN6CCC[C@H](CN4C3=O)[C@@H]56)c3ccccc32)cc1 | 9.39 µM
2 | O=C1/C(=C/c2cccn2Cc2ccccc2Br)CC[C@@H]2[C@H]3CCCN4CCC[C@H](CN12)[C@@H]34 | 13.5 µM
3 | O=C1/C(=C/c2cn(Cc3ccc4ccccc4c3)c3ccccc23)CC[C@@H]2[C@H]3CCCN4CCC[C@H](CN12)[C@@H]34 | 12.8 µM
4 | O=C1/C(=C/c2cccn2Cc2ccc(Cl)cc2)CC[C@@H]2[C@H]3CCCN4CCC[C@H](CN12)[C@@H]34 | 13.5 µM
5 | O=C1/C(=C/c2cccn2Cc2ccccc2)CC[C@@H]2[C@H]3CCCN4CCC[C@H](CN12)[C@@H]34 | 10.9 µM
6 | O=C1/C(=C/c2cn(Cc3ccc(OCc4ccccc4)cc3)c3cc(Cl)ccc23)CC[C@@H]2[C@H]3CCCN4CCC[C@H](CN12)[C@@H]34 | 14.3 µM
7 | COc1cccc(Cn2cccc2/C=C2\CC[C@@H]3[C@H]4CCCN5CCC[C@H](CN3C2=O)[C@@H]45)c1 | 17.2 µM
8 | COc1ccc(Br)c(Cn2cccc2/C=C2\CC[C@@H]3[C@H]4CCCN5CCC[C@H](CN3C2=O)[C@@H]45)c1 | 9.66 µM
9 | COc1cc(Cn2cccc2/C=C2\CC[C@@H]3[C@H]4CCCN5CCC[C@H](CN3C2=O)[C@@H]45)cc(OC)c1 | 21.2 µM
10 | O=C1/C(=C/c2cccn2Cc2ccc3ccccc3c2)CC[C@@H]2[C@H]3CCCN4CCC[C@H](CN12)[C@@H]34 | 16.1 µM
11 | Cc1ccccc1Cn1cc(/C=C2\CC[C@@H]3[C@H]4CCCN5CCC[C@H](CN3C2=O)[C@@H]45)c2ccccc21 | 16.3 µM
12 | O=C1/C(=C/c2cn(Cc3ccc(OCc4ccc(Br)cc4)cc3)c3ccccc23)CC[C@@H]2[C@H]3CCCN4CCC[C@H](CN12)[C@@H]34 | 10.1 µM
13 | c1ccc(COc2ccc(Cn3ccc4ccccc43)cc2)cc1 | > 50 µM
14 | O=C1/C(=C/c2cccn2Cc2ccc(OC(F)(F)F)cc2)CC[C@@H]2[C@H]3CCCN4CCC[C@H](CN12)[C@@H]34 | 26.5 µM
15 | O=C1/C(=C/c2cccn2Cc2ccc(F)cc2)CC[C@@H]2[C@H]3CCCN4CCC[C@H](CN12)[C@@H]34 | 29.4 µM
16 | COc1ccc2c(ccn2Cc2ccc(OCc3ccccc3)cc2)c1 | > 50 µM

Row | SMILES | IC50
17 | O=C1/C(=C/c2cn(Cc3c(Cl)cccc3Cl)c3ccccc23)CC[C@@H]2[C@H]3CCCN4CCC[C@H](CN12)[C@@H]34 | 9.78 µM
18 | O=C1/C(=C/c2cccn2Cc2ccc(Br)cc2)CC[C@@H]2[C@H]3CCCN4CCC[C@H](CN12)[C@@H]34 | 12.6 µM
19 | CC(C)(C)c1ccc(Cn2cccc2/C=C2\CC[C@@H]3[C@H]4CCCN5CCC[C@H](CN3C2=O)[C@@H]45)cc1 | 13.6 µM
20 | O=C1/C(=C/c2cn(Cc3ccccc3Br)c3ccccc23)CC[C@@H]2[C@H]3CCCN4CCC[C@H](CN12)[C@@H]34 | 15.4 µM
21 | CC(C)(C)c1cc(Cn2cccc2/C=C2\CC[C@@H]3[C@H]4CCCN5CCC[C@H](CN3C2=O)[C@@H]45)cc(C(C)(C)C)c1 | 18.1 µM
22 | Cc1ccccc1Cn1cccc1/C=C1\CC[C@@H]2[C@H]3CCCN4CCC[C@H](CN2C1=O)[C@@H]34 | 25.3 µM
23 | Cn1cccc1/C=C1\CC[C@@H]2[C@H]3CCCN4CCC[C@H](CN2C1=O)[C@@H]34 | > 100 µM
24 | O=C1/C(=C/c2cccn2Cc2cccc(Cl)c2)CC[C@@H]2[C@H]3CCCN4CCC[C@H](CN12)[C@@H]34 | 16.6 µM
25 | Cc1cc(C)cc(Cn2cccc2/C=C2\CC[C@@H]3[C@H]4CCCN5CCC[C@H](CN3C2=O)[C@@H]45)c1 | 14.8 µM
26 | O=C1/C(=C/c2cccn2Cc2ccccc2Cl)CC[C@@H]2[C@H]3CCCN4CCC[C@H](CN12)[C@@H]34 | 17.4 µM
27 | COc1ccc(Cn2cccc2/C=C2\CC[C@@H]3[C@H]4CCCN5CCC[C@H](CN3C2=O)[C@@H]45)cc1 | 30.1 µM
28 | Cc1ccc(Cn2cccc2/C=C2\CC[C@@H]3[C@H]4CCCN5CCC[C@H](CN3C2=O)[C@@H]45)cc1 | 17.3 µM
29 | Cc1cccc(Cn2cccc2/C=C2\CC[C@@H]3[C@H]4CCCN5CCC[C@H](CN3C2=O)[C@@H]45)c1 | 18.1 µM
30 | O=C1/C(=C/c2cccc3c2ccn3Cc2ccc(OCc3ccccc3)cc2)CC[C@@H]2[C@H]3CCCN4CCC[C@H](CN12)[C@@H]34 | 15.2 µM
31 | O=C1/C(=C/c2cn(Cc3ccc(OCc4ccccc4)cc3)c3ccccc23)CC[C@@H]2[C@H]3CCCN4CCC[C@@H](CN12)[C@@H]34 | 9.96 µM

Compounds with a lower IC50, results first:

Row | IC50 | SMILES
32 | 9.05 µM | O=C1/C(=C/c2cn(Cc3ccccc3Cl)c3ccccc23)CC[C@@H]2[C@H]3CCCN4CCC[C@H](CN12)[C@@H]34
33 | 8.73 µM | O=C1/C(=C/c2cn(Cc3ccc(OC(F)(F)F)cc3)c3ccccc23)CC[C@@H]2[C@H]3CCCN4CCC[C@H](CN12)[C@@H]34
34 | 8.62 µM | O=C1/C(=C/c2cn(Cc3cccc(Br)c3)c3ccccc23)CC[C@@H]2[C@H]3CCCN4CCC[C@H](CN12)[C@@H]34
35 | 8.27 µM | Cc1cccc(Cn2cc(/C=C3\CC[C@@H]4[C@H]5CCCN6CCC[C@H](CN4C3=O)[C@@H]56)c3ccccc32)c1
36 | 8.23 µM | COc1ccc(Cn2cc(/C=C3\CC[C@@H]4[C@H]5CCCN6CCC[C@H](CN4C3=O)[C@@H]56)c3ccccc32)cc1
37 | 8.14 µM | COc1cccc(Cn2cc(/C=C3\CC[C@@H]4[C@H]5CCCN6CCC[C@H](CN4C3=O)[C@@H]56)c3ccccc32)c1
38 | 7.71 µM | Cc1ccc2c(c1)c(/C=C1\CC[C@@H]3[C@H]4CCCN5CCC[C@H](CN3C1=O)[C@@H]45)cn2Cc1ccc(OCc2ccccc2)cc1
39 | 7.25 µM | O=C1/C(=C/c2ccc3c(ccn3Cc3ccc(OCc4ccccc4)cc3)c2)CC[C@@H]2[C@H]3CCCN4CCC[C@H](CN12)[C@@H]34
40 | 7.22 µM | O=C1/C(=C/c2cccn2Cc2ccc(OCc3ccccc3)cc2)CC[C@@H]2[C@H]3CCCN4CCC[C@H](CN12)[C@@H]34
41 | 6.95 µM | O=C1/C(=C/c2cn(Cc3ccccc3)c3ccccc23)CC[C@@H]2[C@H]3CCCN4CCC[C@H](CN12)[C@@H]34
42 | 6.88 µM | COc1cc(Cn2cc(/C=C3\CC[C@@H]4[C@H]5CCCN6CCC[C@H](CN4C3=O)[C@@H]56)c3ccccc32)cc(OC)c1
43 | 6.59 µM | O=C1/C(=C/c2cn(Cc3ccc(Cl)cc3)c3ccccc23)CC[C@@H]2[C@H]3CCCN4CCC[C@H](CN12)[C@@H]34
44 | 6.31 µM | COc1ccc2c(c1)c(/C=C1\CC[C@@H]3[C@H]4CCCN5CCC[C@H](CN3C1=O)[C@@H]45)cn2Cc1ccc(OCc2ccc(Br)cc2)cc1
45 | 6.17 µM | O=C1/C(=C/c2cn(Cc3ccc(OCc4ccc(Cl)cc4)cc3)c3ccccc23)CC[C@@H]2[C@H]3CCCN4CCC[C@H](CN12)[C@@H]34
46 | 6.07 µM | CC(C)(C)c1ccc(COc2ccc(Cn3cc(/C=C4\CC[C@@H]5[C@H]6CCCN7CCC[C@H](CN5C4=O)[C@@H]67)c4ccccc43)cc2)cc1
47 | 6.01 µM | O=C1/C(=C/c2cn(Cc3ccc(OCc4ccc(OC(F)(F)F)cc4)cc3)c3ccccc23)CC[C@@H]2[C@H]3CCCN4CCC[C@H](CN12)[C@@H]34
48 | 5.94 µM | O=C1/C(=C/c2cn(Cc3ccc(Br)cc3)c3ccccc23)CC[C@@H]2[C@H]3CCCN4CCC[C@H](CN12)[C@@H]34
49 | 5.86 µM | COc1ccc2c(c1)c(/C=C1\CC[C@@H]3[C@H]4CCCN5CCC[C@H](CN3C1=O)[C@@H]45)cn2Cc1ccc(OCc2ccc(C(C)(C)C)cc2)cc1
50 | 5.72 µM | COc1ccc2c(c1)c(/C=C1\CC[C@@H]3[C@H]4CCCN5CCC[C@H](CN3C1=O)[C@@H]45)cn2Cc1ccc(OCc2ccc(OC(F)(F)F)cc2)cc1
51 | 5.32 µM | Cc1ccc(COc2ccc(Cn3cc(/C=C4\CC[C@@H]5[C@H]6CCCN7CCC[C@H](CN5C4=O)[C@@H]67)c4ccccc43)cc2)cc1
52 | 4.83 µM | O=C1/C(=C/c2cn(Cc3ccc(OCc4ccc(F)cc4)cc3)c3ccccc23)CC[C@@H]2[C@H]3CCCN4CCC[C@H](CN12)[C@@H]34
53 | 4.57 µM | CC(C)(C)c1ccc(Cn2cc(/C=C3\CC[C@@H]4[C@H]5CCCN6CCC[C@H](CN4C3=O)[C@@H]56)c3ccccc32)cc1
54 | 4.56 µM | Cc1cc(C)cc(Cn2cc(/C=C3\CC[C@@H]4[C@H]5CCCN6CCC[C@H](CN4C3=O)[C@@H]56)c3ccccc32)c1
55 | 4.18 µM | COc1ccc2c(c1)c(/C=C1\CC[C@@H]3[C@H]4CCCN5CCC[C@H](CN3C1=O)[C@@H]45)cn2Cc1ccc(OCc2ccc(C)cc2)cc1
56 | 4.16 µM | COc1ccc(Br)c(Cn2cc(/C=C3\CC[C@@H]4[C@H]5CCCN6CCC[C@H](CN4C3=O)[C@@H]56)c3ccccc32)c1
57 | 3.97 µM | COc1ccc2c(c1)c(/C=C1\CC[C@@H]3[C@H]4CCCN5CCC[C@H](CN3C1=O)[C@@H]45)cn2Cc1ccc(OCc2ccc(Cl)cc2)cc1
58 | 3.97 µM | O=C1/C(=C/c2cn(Cc3ccc(OCc4ccccc4)cc3)c3ccc(Br)cc23)CC[C@@H]2[C@H]3CCCN4CCC[C@H](CN12)[C@@H]34
59 | 3.12 µM | COc1ccc2c(c1)c(/C=C1\CC[C@@H]3[C@H]4CCCN5CCC[C@H](CN3C1=O)[C@@H]45)cn2Cc1ccc(OCc2ccc(F)cc2)cc1
60 | 3.08 µM | O=C1/C(=C/c2cn(Cc3ccc(OCc4ccccc4)cc3)c3ccccc23)CC[C@@H]2[C@H]3CCCN4CCC[C@H](CN12)[C@@H]34
